Laboratory results: ChEMBL document CHEMBL3085699, “Design, synthesis, and biological evaluation of indole-2-carboxamides: a promising class of antituberculosis agents” (J Med Chem, 2013)
In brackets after ≈: the same amount, converted by molar mass.

Tests used:
[1] = Intrinsic clearance in mouse liver microsomes by LC/MS/MS analysis; format: ADME, Microsome; conditions: read-out: CLH
Outline: (§1)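 Compound depletion in liver microsomes of the named species, measured by LC/MS/MS. In vitro half-life gave hepatic extraction ratio and predicted metabolic clearance.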

[2] = tested on: Mycobacterium tuberculosis; assay: Antimicrobial activity against Mycobacterium tuberculosis H37Rv ATCC 27294 after 5 days by three-fold serial dilution assay; format: functional; conditions: H37Rv ATCC 27294, 120 h
Outline: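 H37Rv grown in 7H9 broth with 0.05% Tween 80 and 10% ADS. Compounds in 90% DMSO, three-fold serially diluted in duplicate. Early-log culture diluted to OD600 0.02 was added, then incubated at 37 °C for 5 days. Growth read by absorbance. MIC50 (50% growth inhibition) taken from non-linear curve fits. Isoniazid ran as internal control in every assay.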

[3] = Aqueous solubility of the compound at pH 6.8 after 24 hrs by high-throughput equilibrium solubility assay; format: physicochemical; conditions: buffer
Outline: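 Miniaturized shake-flask equilibrium method. DMSO stock removed by centrifugal evaporation, aqueous buffer added, shaken 24 h. Plunger pushed through a filter membrane, shaken a further 30 min, and filtrate quantified by HPLC.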

[4] = tested on: Mycobacterium tuberculosis; assay: Antitubercular activity against Mycobacterium tuberculosis H37Rv infected in Balb/c mouse model assessed as log CFU reduction at 75 mg/kg, po qd administered for 28 days relative to untreated control; format: functional
Outline: (§2)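 Balb/c mice infected intranasally on day 0 with 10^3 H37Rv bacilli. Oral dosing, once daily, 7 days a week for 28 days, began 7 days post-infection at 25 or 75 mg/kg; ethambutol 100 mg/kg served as positive control. Lungs removed aseptically and homogenized. CFU counted by serial dilution plating on 7H11 agar; log lung CFU compared with untreated controls.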

[5] = Intrinsic clearance in human liver microsomes by LC/MS/MS analysis; format: ADME; conditions: read-out: CLH; outline: as §1
[6] = Volume of distribution at steady state in mouse at 5 mg/kg, iv by LC/MS analysis; format: ADME, organism-based; design: dose 5 mg/kg, route intravenous; conditions: in vivo, read-out: Vdss
Outline: (§3)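 Mice dosed p.o. at 25 mg/kg (2.5 mg/mL) or i.v. at 5 mg/kg (1 mg/mL). Vehicles varied: propanediol/solutol in pH 4.6 acetate buffer, or microemulsion/Cremophor-based mixes. Blood taken 0.08–24 h (i.v. first point 0.02 h), three mice per time point. Plasma extracted with acetonitrile:methanol:acetic acid and quantified by LC/MS/MS (LLOQ 1–3 ng/mL). Noncompartmental analysis of mean profiles; F from dose-corrected p.o./i.v. AUC.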

[7] = tested on: Mycobacterium tuberculosis; assay: Antitubercular activity against Mycobacterium tuberculosis H37Rv infected in Balb/c mouse model assessed as log CFU reduction at 25 mg/kg, po qd administered for 28 days relative to untreated control; format: functional; outline: as §2
[8] = Elimination half life in mouse at 25 mg/kg, po by LC/MS analysis; format: ADME, organism-based; design: dose 25 mg/kg, route oral; conditions: in vivo, read-out: beta t1/2 (converted); outline: as §3
[9] = AUC (0 to 24 hrs) in mouse at 25 mg/kg, po by LC/MS analysis; format: ADME, organism-based; design: time < 24 hr, dose 25 mg/kg, route oral; conditions: plasma; outline: as §3
[10] = Elimination half life in mouse at 5 mg/kg, iv by LC/MS analysis; format: ADME, organism-based; design: dose 5 mg/kg, route intravenous; conditions: in vivo, read-out: beta t1/2 (converted); outline: as §3
[11] = Cmax in mouse at 25 mg/kg, po by LC/MS analysis; format: ADME, organism-based; design: dose 25 mg/kg, route oral; conditions: in vivo; outline: as §3
[12] = Oral bioavailability in mouse at 25 mg/kg by LC/MS analysis; format: ADME, organism-based; conditions: in vivo; outline: as §3
[13] = Intrinsic clearance in rat liver microsomes by LC/MS/MS analysis; format: ADME; conditions: read-out: CLH; outline: as §1
[14] = Clearance in mouse at 5 mg/kg, iv by LC/MS analysis; format: ADME, organism-based; design: dose 5 mg/kg, route intravenous; conditions: in vivo; outline: as §3
THP-1 = assay: Cytotoxicity against human THP1 cells; format: cell-based
[15] = Elimination half life in mouse at 5 mg/kg, iv and 75 mg/kg, po by LC/MS analysis; format: ADME, organism-based; conditions: in vivo, read-out: beta t1/2 (converted)
[16] = AUC (0 to 24 hrs) in mouse at 5 mg/kg, iv and 75 mg/kg, po by LC/MS analysis; format: ADME, organism-based; conditions: plasma

| Compound | microsomal CLint [1] [µL/min/mg] | MIC50 [2] [µM] | solubility thermodynamic at 24 h [3] [µM] | other results |
| --- | --- | --- | --- | --- |
| C[C@H]1CC[C@H](NC(=O)c2cc3c(F)cc(F)cc3[nH]2)CC1 | 149 | 0.16 (≈ 0.0468 µg/mL) | < 4 |  |
| Cc1cc(C)c2cc(C(=O)NC3CCOCC3)[nH]c2c1 |  | > 20 | 17 (≈ 4.63 µg/mL) |  |
| Cc1cc(C)c2cc(C(=O)NC(C)C)[nH]c2c1 |  | > 20 | 20 (≈ 4.61 µg/mL) |  |
| CC1CCC(NC(=O)c2cc3cc(Cl)cc(Cl)c3[nH]2)CC1 (stereo not drawn) | 187 | 0.41 (≈ 0.133 µg/mL) |  |  |
| CC1CCC(NC(=O)c2cc3c(Cl)cccc3[nH]2)CC1 (stereo not drawn) | 462 | 0.19 (≈ 0.0553 µg/mL) |  |  |
| C[C@H]1CCCC[C@H]1NC(=O)c1cc2c(F)cc(F)cc2[nH]1 | 660 | 0.28 (≈ 0.0819 µg/mL) | < 4 |  |
| CC1CCC(NC(=O)c2cc3c(F)cc(F)cc3[nH]2)CC1 (stereo not drawn) | 866 | 0.3 (≈ 0.0877 µg/mL) | < 4 |  |
| CC1CCC(NC(=O)c2cc3cc(Cl)c(Cl)cc3[nH]2)CC1 (stereo not drawn) | 73.3 | 0.16 (≈ 0.052 µg/mL) |  |  |
| Cc1nc(C)c2cc(C(=O)N[C@@H]3CCCC[C@@H]3C)[nH]c2n1 |  | > 20 | 143 (≈ 41 µg/mL) |  |
| Cc1cc(C)c2c(c1)NC(C(=O)N[C@@H]1CCCC[C@@H]1C)C2 (stereo partly drawn) |  | 1.24 (≈ 0.355 µg/mL) | < 4 |  |
| Cc1cc(C)c2nc(C(=O)N[C@@H]3CCCC[C@@H]3C)[nH]c2c1 |  | > 20 |  |  |
| COCCNC(=O)c1cc2c(C)cc(C)cc2[nH]1 |  | > 20 | 620 (≈ 153 µg/mL) |  |
| CC1CCC(NC(=O)c2cc3c(Cl)cc(F)cc3[nH]2)CC1 (stereo not drawn) | 77 | 0.18 (≈ 0.0556 µg/mL) | < 4 |  |
| CC1CCC(NC(=O)c2cc3c(Cl)ccc(Cl)c3[nH]2)CC1 (stereo not drawn) | 40.4 | > 20 |  |  |
| C[C@H]1CCCC[C@H]1NC(=O)c1cc2c(Cl)cc(Cl)cc2[nH]1 | 89 | 0.053 (≈ 0.0172 µg/mL) | < 4 |  |
| CCC(CC)NC(=O)c1cc2c(C)cc(C)cc2[nH]1 |  | 4.33 (≈ 1.12 µg/mL) | < 4 |  |
| Cc1cc(C)c2cc(C(=O)N(C)C3CCCCC3)[nH]c2c1 |  | > 20 |  |  |
| Cc1cc(C)c2cc(C(=O)N[C@@H]3CCCC[C@@H]3C)n(C)c2c1 |  | > 20 |  |  |
| Cc1cc(C)c2cc(C(=O)Nc3ccccc3)[nH]c2c1 |  | 16 (≈ 4.23 µg/mL) | < 4 |  |
| CC1CCC(NC(=O)c2cc3ccc(Cl)c(Cl)c3[nH]2)CC1 (stereo not drawn) | 308 | 0.97 (≈ 0.315 µg/mL) |  |  |

| Compound | microsomal CLint [1] [µL/min/mg] | MIC50 [2] [µM] | solubility thermodynamic at 24 h [3] [µM] | other results |
| --- | --- | --- | --- | --- |
| CC1(C)CCC(NC(=O)c2cc3c(F)cc(F)cc3[nH]2)CC1 | 132 | 0.023 (≈ 0.00705 µg/mL) | < 4 | FC [4]: 4.6; microsomal CLint [5]: 3.4 µL/min/mg; Vd [6]: 2.24 L/kg; FC [7]: 2.4; half-life [8]: 5.18 h; AUC(0-t) at 24 h [9]: 35.5 µM·h; half-life [10]: 4.47 h; Cmax [11]: 4.21 µM; bioavailability [12]: 51%; microsomal CLint [13]: 87 µL/min/mg; clearance [14]: 18.7 mL/min/kg |
| C[C@H]1CC[C@@H](NC(=O)c2cc3c(Cl)cc(Cl)cc3[nH]2)CC1 | 47 | 0.18 (≈ 0.0585 µg/mL) | < 4 |  |
| Cc1cc(C)c2cc(C(=O)NC3CCCCC3)[nH]c2c1 |  | 0.82 (≈ 0.222 µg/mL) | < 4 |  |
| CCC(C)NC(=O)c1cc2c(C)cc(C)cc2[nH]1 (stereo not drawn) |  | 9.33 (≈ 2.28 µg/mL) | 22 (≈ 5.38 µg/mL) |  |
| CC1CCC(NC(=O)c2cc3cccc(Cl)c3[nH]2)CC1 (stereo not drawn) | 1040 | 1.49 (≈ 0.433 µg/mL) |  |  |
| Cc1cc2[nH]c(C(=O)N[C@@H]3CCCC[C@@H]3C)cc2c(C)n1 |  | > 20 |  |  |
| Cc1cc(C)c2cc(C(=O)NC3CCCCCC3)[nH]c2c1 |  | 0.1 (≈ 0.0284 µg/mL) | < 4 |  |
| CC1CCC(NC(=O)c2cc3cc(Cl)ccc3[nH]2)CC1 (stereo not drawn) | 122 | 1.29 (≈ 0.375 µg/mL) |  |  |
| CC1CCC(NC(=O)c2cc3c(Cl)c(Cl)ccc3[nH]2)CC1 (stereo not drawn) | 60.8 | 0.22 (≈ 0.0716 µg/mL) |  |  |
| Cc1cc(C)c2cc(C(=O)NC3CCCCC3O)[nH]c2c1 (stereo not drawn) |  | 8.9 (≈ 2.55 µg/mL) | 56 (≈ 16 µg/mL) |  |
| C[C@H]1CC[C@H](NC(=O)c2cc3c(Cl)cc(Cl)cc3[nH]2)CC1 | 3.4 | 0.14 (≈ 0.0455 µg/mL) | < 4 | FC [4]: 0.88; microsomal CLint [5]: 10 µL/min/mg; Activity (THP-1): > 20 µM; half-life [15]: 5.29 h; AUC(0-t) [16]: 89.1 µM·h; microsomal CLint [13]: 30.5 µL/min/mg |
| CC1CCC(NC(=O)c2cc3ccc(Cl)cc3[nH]2)CC1 (stereo not drawn) | 433 | 0.23 (≈ 0.0669 µg/mL) |  |  |
| NNC(=O)c1ccncc1 [ISONIAZID] |  | 0.33 (≈ 0.0453 µg/mL) |  |  |
| CC1CCC(NC(=O)c2cc3c(Cl)cc(Cl)cc3[nH]2)CC1 (stereo not drawn) | 37 | 0.15 (≈ 0.0488 µg/mL) | < 4 | Vd [6]: 2.2 L/kg; half-life [8]: 4.2 h; AUC(0-t) at 24 h [9]: 30.4 µM·h; half-life [10]: 6.89 h; Cmax [11]: 7.23 µM; bioavailability [12]: 48%; clearance [14]: 20.1 mL/min/kg |
| CC1CCC(NC(=O)c2cc3c(F)cc(Cl)cc3[nH]2)CC1 (stereo not drawn) | 28 | 0.19 (≈ 0.0587 µg/mL) | < 4 |  |
| Cc1cc(C)c2cc(C(=O)NCCC(C)C)[nH]c2c1 |  | 3.26 (≈ 0.842 µg/mL) |  |  |
| Cc1cc(C)c2cc(C(=O)NCC(C)C)[nH]c2c1 |  | 11.8 (≈ 2.9 µg/mL) |  |  |
| Cc1cc(C)c2cc(C(=O)NC3CCN(C)CC3)[nH]c2c1 |  | > 20 | > 10000 |  |
| O=C(NC1CCC(F)(F)CC1)c1cc2c(Cl)cc(Cl)cc2[nH]1 | 23 | 0.85 (≈ 0.295 µg/mL) | < 4 | microsomal CLint [5]: 7.8 µL/min/mg; microsomal CLint [13]: 38.8 µL/min/mg |
